The target of data set [1] is T1, Amine oxidase [flavin-containing] A (Rattus norvegicus, UniProt P21396).
T1 sequence (P21396 whole entry): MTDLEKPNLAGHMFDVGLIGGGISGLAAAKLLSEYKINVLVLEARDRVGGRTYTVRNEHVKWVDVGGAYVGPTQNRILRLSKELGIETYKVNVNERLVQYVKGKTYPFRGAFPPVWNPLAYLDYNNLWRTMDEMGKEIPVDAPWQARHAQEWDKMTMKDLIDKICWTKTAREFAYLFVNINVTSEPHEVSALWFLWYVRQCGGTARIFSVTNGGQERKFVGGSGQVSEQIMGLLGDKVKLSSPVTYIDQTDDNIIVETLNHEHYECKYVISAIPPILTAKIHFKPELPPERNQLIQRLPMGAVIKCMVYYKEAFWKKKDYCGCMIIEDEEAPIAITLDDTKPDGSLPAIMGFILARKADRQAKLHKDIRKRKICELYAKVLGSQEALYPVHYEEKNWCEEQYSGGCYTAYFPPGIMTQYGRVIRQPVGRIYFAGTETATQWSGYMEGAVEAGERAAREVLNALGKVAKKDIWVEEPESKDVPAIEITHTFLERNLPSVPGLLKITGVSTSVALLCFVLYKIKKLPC
Nature of the data set: Inhibitory concentration against monoamine oxidase A in rat brain mitochondrial suspension. Type of data set: tissue-based. An outline of the steps:
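Crude brain mitochondrial suspension from male Sprague-Dawley rats (180-220 g). MAO-A substrate 5-HT 100 µM; substrate and deaminated metabolite measured by HPLC with electrochemical detection. Inhibition relative to enzyme treated identically without inhibitor. IC50 from % inhibition vs -log[I] curves, 5-8 concentrations each in triplicate; mean ± SD of at least two independent experiments.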

In data set [2] the target is T1, Amine oxidase [flavin-containing] A. The experiment in a line: Percent inhibition of rat brain monoamine oxidase A in mitochondrial suspension after 10 minutes pre-incubation and washing at 10e-7 M. In outline:
(§1)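 Crude rat brain mitochondrial suspension preincubated 10 min with inhibitor, then washed three times by centrifugation and resuspension. MAO-A activity measured before and after washing by HPLC-ED with 5-HT (100 µM) as selective substrate, against control preparations. Mean ± SD of triplicate determinations.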

Data set [3] has the same target. Nature of the data set: Percent inhibition of rat brain monoamine oxidase A in mitochondrial suspension after 10 minutes pre-incubation before washing at 10e-7 M. In outline:
as §1

The target is the same in data set [4]. The experiment in a line: Percent inhibition of rat brain monoamine oxidase A in mitochondrial suspension without pre-incubation at 10e-7 M.
For data set [5] the target is unchanged. Nature of the data set: Percent inhibition of rat brain monoamine oxidase A in mitochondrial suspension with 30 minutes pre-incubation at 10e-7 M. Particulars: 0.5 h.

On to `COc1cc(SC(C)C)c(OC)cc1CC(C)N` (configuration not stated), for which the IC50 (usually the concentration that inhibits the measured activity by half) in data set [1] came out at 27.3 µM. The molecule `CCOc1ccc(CC(C)N)cc1` (configuration not stated) registered an IC50 in data set [1] of 0.2 µM. With `CCCSc1cc(OC)c(CC(C)NC)cc1OC` (configuration not stated), the IC50 in data set [1] came out at 0.3 µM. `COc1cc(SC)cc(OC)c1CC(C)N` (configuration not stated) yielded an IC50 in data set [1] of 0.3 µM.

On to `CCC(Cc1cc(OC)c(SC)cc1OC)NC` (configuration not stated), for which the IC50 in data set [1] amounted to 15.5 µM. The molecule `COc1cc(Cl)c(CC(C)N)c(OC)c1` (configuration not stated) returned a concentration for half-maximal inhibition (IC50) in data set [1] of 0.07 µM. The Inhibition (usually how much of the control response was suppressed) in data set [2] was 0%; in data set [3] it was 58%.

In data set [1], `CCSc1cc(OC)c(CC(C)NC)cc1OC` (configuration not stated) had an IC50 of 1.4 µM. This lies in the single-digit micromolar range. On the same count and under the same terms, the result for `CCCSc1cc(OC)c(CC(N)CC)cc1OC` (configuration not stated) reads 7.6 µM.

Turning to `CCSc1cc(OC)c(CC(C)N)c(OC)c1` (configuration not stated), in data set [1], the IC50 came to 0.08 µM. In addition, the Inhibition in data set [2] was 0%; in data set [3] it was 40%; in data set [4] it was 23.7%; in data set [5] it was 33%. For `CNC(C)Cc1cc(OC)c(SC)cc1OC` (configuration not stated), the 50% inhibitory concentration (IC50) in data set [1] amounted to 1.8 µM. This lies in the single-digit micromolar range. In the case of `CC(C)CSc1ccc(CC(C)N)cc1` (configuration not stated), in data set [1], it took 0.4 µM to reach half-maximal inhibition (IC50). Same read-out and setting: to `CCCCSc1cc(OC)c(CC(C)N)cc1OC` (configuration not stated) belongs 2.9 µM; to `CCC(N)Cc1cc(OC)c(SC)cc1OC` (configuration not stated), 30.9 µM; to `CCSc1cc(OC)c(CC(CC)NC)cc1OC` (configuration not stated), 4.5 µM. Still for that read-out and setting: the result for `CCCCCSc1cc(OC)c(CC(C)N)cc1OC` (configuration not stated) reads 14.3 µM; that for `CCCSc1cc(OC)c(CC(CC)NC)cc1OC` (configuration not stated), 1.4 µM; that for `COc1cc(SCCc2ccccc2)c(OC)cc1CC(C)N` (configuration not stated), more than 100 µM.

On to `CCSc1ccc(CC(C)N)cc1` (configuration not stated), for which half-maximal inhibition in data set [1] (IC50) was put at 0.1 µM.

In turn, `COc1ccc(CC(C)N)cc1OC` (configuration not stated) registered an IC50 in data set [1] of 20 µM.

In turn, `COc1ccc(CC(C)N)c(OC)c1` (configuration not stated) returned an IC50 in data set [1] of 0.6 µM. This IC50 is about 33-fold lower than that of the molecule before. Still for that read-out and setting: the result for `COc1cc(Br)c(CC(C)N)cc1OC` (configuration not stated) reads 9.3 µM. `COc1cc(OC)c(CC(C)N)cc1Br` (configuration not stated) displayed a concentration for half-maximal inhibition (IC50) in data set [1] of 13 µM. This IC50 and that of the molecule before are within 1.5-fold of each other. Molecule `CCSc1cc(OC)c(CC(C)N)cc1OC` (configuration not stated) displayed a half-maximal inhibitory concentration (IC50) in data set [1] of 3.8 µM. On the same count and under the same terms, to `COc1cc(OC)c(CC(C)N)c(OC)c1` (configuration not stated) belongs 0.4 µM. Consider `CCCSc1cc(OC)c(CC(C)N)cc1OC` (configuration not stated), for which the half-inhibitory concentration (IC50) in data set [1] was found to be 2.4 µM. Besides, the Inhibition in data set [2] was found to be 0%; in data set [3], 20%; in data set [4], 15.7%; in data set [5], 20%. In data set [1], `CC(N)Cc1ccc(Cl)cc1` (configuration not stated) came in with an IC50 of 4 µM. The same measure, in the same setting: the result for `CCSc1cc(OC)c(CC(N)CC)cc1OC` (configuration not stated) reads 11.8 µM; that for `COc1cc(SC)c(OC)cc1CC(C)N` (configuration not stated), 5.2 µM. As to `COc1cc(CC(C)N)c(OC)cc1I` (configuration not stated), in data set [1], the half-inhibitory concentration (IC50) came out at 44 µM. Still for that read-out and setting: to `COc1cc(C(F)(F)F)c(OC)cc1CC(C)N` (configuration not stated) belongs more than 100 µM. In data set [1], `COc1cc(CC(C)N)c(OC)cc1N` (configuration not stated) gave an IC50 of more than 100 µM. Still for that read-out and setting: to `COc1cc([N+](=O)[O-])c(OC)cc1CC(C)N` (configuration not stated) belongs more than 100 µM. Still for that read-out and setting: to `COc1ccc(OC)c(CC(C)N)c1` (configuration not stated) belongs more than 100 µM. With `CSc1ccc(CC(C)N)cc1` (configuration not stated) [4-METHYLTHIOAMPHETAMINE], the IC50 in data set [1] turned out to be 0.2 µM. For the molecule `COc1cc(CC(C)N)c(OC)cc1Br` (configuration not stated) [BROLAMFETAMINE], the IC50 in data set [1] came out at 100 µM. On the same count and under the same terms, the result for `COc1cc(CC(C)N)c(OC)cc1C` (configuration not stated) [DOM] reads 24 µM. Still for that read-out and setting: to `COc1ccc(CC(C)N)cc1` (configuration not stated) [PARA-METHOXYAMPHETAMINE] belongs 0.3 µM.

The record behind these values is ChEMBL document CHEMBL1140264, “Sulfur-substituted alpha-alkyl phenethylamines as selective and reversible MAO-A inhibitors: biological activities, CoMFA analysis, and active site modeling” (J Med Chem, 2005).
